One series addresses CYP2C9 (Homo sapiens, UniProt P11712). Kind of series: Inhibition of recombinant human CYP2C9 expressed in baker's yeast-derived microsomes (Sacchrosomes) at 10 uM using 3-cyano-7-ethoxycoumarin substrate by EROD assay relative to control. The settings on record: probe 3-cyano-7-ethoxycoumarin. The format is ADME. An outline of the steps:
(§1)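 Yeast microsomes carrying recombinant CYP (Sacchrosomes). […] Substrates per isoform are 7-ethoxyresorufin, 3-cyano-7-ethoxycoumarin, EOMCC or dibenzylfluorescein, read as endpoint fluorescence. Background from compound-only wells without enzyme is subtracted. Independent triplicate runs; α-naphthoflavone positive control.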

Series [1] addresses T1, CYP1A1 (Homo sapiens, UniProt P04798).
T1 sequence (P04798 whole entry): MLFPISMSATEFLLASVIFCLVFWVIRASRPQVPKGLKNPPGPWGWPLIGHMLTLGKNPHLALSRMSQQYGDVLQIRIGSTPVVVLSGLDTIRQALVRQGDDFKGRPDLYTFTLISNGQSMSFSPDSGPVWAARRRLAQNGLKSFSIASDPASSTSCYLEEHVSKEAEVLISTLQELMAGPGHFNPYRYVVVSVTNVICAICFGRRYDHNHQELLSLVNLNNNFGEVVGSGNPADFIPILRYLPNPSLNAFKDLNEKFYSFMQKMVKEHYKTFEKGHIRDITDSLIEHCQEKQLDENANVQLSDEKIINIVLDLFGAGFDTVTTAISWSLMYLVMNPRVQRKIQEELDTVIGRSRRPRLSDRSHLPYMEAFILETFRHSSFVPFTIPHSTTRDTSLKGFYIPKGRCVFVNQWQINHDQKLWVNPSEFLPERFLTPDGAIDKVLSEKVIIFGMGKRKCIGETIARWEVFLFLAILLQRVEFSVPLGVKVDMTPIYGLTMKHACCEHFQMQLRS
Kind of series: Inhibition of human recombinant CYP1A1 expressed in HEK293 cells at 10 uM using 7-ethoxyresorufin substrate preincubated for 30 mins followed by substrate addition and measured after 60 mins by fluorescence assay relative to control. It is filed as cell-based. To be noted: HEK293 cells expressing human recombinant CYP1A1, probe 7-ethoxyresorufin. An outline of the steps:
(§2)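 HEK293 cells adapted to suspension and transiently transfected with pcDNA3.1 plasmids carrying the individual CYP; 100×10^3 cells per well in triplicate. […] Fluorogenic substrate is then added at 5 μM and fluorescence read for 60 min.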

In the next series the target is CYP3A4 (Homo sapiens, UniProt P08684). Nature of the series: Inhibition of recombinant human CYP3A4 expressed in baker's yeast-derived microsomes (Sacchrosomes) at 10 uM using dibenzylfluorescein substrate by EROD assay relative to control. The settings on record: probe dibenzylfluorescein. It is filed as ADME. An outline of the steps:
as §1

For a further series, the target named is T2, Cytochrome P450 1A2 (Homo sapiens, UniProt P05177).
T2 sequence (P05177 whole entry): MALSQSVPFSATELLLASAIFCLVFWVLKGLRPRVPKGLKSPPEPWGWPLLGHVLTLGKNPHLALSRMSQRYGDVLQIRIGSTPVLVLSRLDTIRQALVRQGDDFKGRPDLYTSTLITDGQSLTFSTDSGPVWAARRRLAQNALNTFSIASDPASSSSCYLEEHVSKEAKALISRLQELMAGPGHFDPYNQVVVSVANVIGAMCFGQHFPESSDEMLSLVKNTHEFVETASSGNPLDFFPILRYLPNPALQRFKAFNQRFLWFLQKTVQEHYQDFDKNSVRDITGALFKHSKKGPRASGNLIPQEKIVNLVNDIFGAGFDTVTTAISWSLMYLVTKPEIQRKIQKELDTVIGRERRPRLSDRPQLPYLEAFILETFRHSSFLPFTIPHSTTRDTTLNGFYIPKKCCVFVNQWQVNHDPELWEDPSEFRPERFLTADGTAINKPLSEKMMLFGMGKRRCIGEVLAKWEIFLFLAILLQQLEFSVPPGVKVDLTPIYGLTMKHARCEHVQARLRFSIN
Kind of series: Inhibition of human recombinant CYP1A2 expressed in HEK293 cells using 3-cyano-7-ethoxycoumarin substrate preincubated for 30 mins followed by substrate addition and measured after 60 mins by fluorescence assay relative to control. The format is ADME, cell-based. An outline of the steps:
as §2

The target in series [2] is T1, CYP1A1. Kind of series: Inhibition of recombinant human CYP1A1 expressed in baker's yeast-derived microsomes (Sacchrosomes) at 10 uM using 7-ethoxyresorufin substrate by EROD assay relative to control. The settings on record: probe 7-ethoxyresorufin. An outline of the steps:
(§3)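 Yeast microsomes carrying recombinant CYP (Sacchrosomes). Substrates per isoform are 7-ethoxyresorufin, 3-cyano-7-ethoxycoumarin, EOMCC or dibenzylfluorescein, read as endpoint fluorescence. Background from compound-only wells without enzyme is subtracted. Independent triplicate runs; α-naphthoflavone positive control.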

In the next series the target is Cytochrome P450 2D6 (Homo sapiens, UniProt P10635). Nature of the series: Inhibition of human recombinant CYP2D6 expressed in HEK293 cells using 7-ethoxy-methyloxy-3-cyanocoumarin substrate substrate preincubated for 30 mins followed by substrate addition and measured after 60 mins by fluorescence assay relative to control. It is filed as ADME, cell-based. An outline of the steps: as §2
Cytochrome P450 2D6, sequence (P10635 whole entry): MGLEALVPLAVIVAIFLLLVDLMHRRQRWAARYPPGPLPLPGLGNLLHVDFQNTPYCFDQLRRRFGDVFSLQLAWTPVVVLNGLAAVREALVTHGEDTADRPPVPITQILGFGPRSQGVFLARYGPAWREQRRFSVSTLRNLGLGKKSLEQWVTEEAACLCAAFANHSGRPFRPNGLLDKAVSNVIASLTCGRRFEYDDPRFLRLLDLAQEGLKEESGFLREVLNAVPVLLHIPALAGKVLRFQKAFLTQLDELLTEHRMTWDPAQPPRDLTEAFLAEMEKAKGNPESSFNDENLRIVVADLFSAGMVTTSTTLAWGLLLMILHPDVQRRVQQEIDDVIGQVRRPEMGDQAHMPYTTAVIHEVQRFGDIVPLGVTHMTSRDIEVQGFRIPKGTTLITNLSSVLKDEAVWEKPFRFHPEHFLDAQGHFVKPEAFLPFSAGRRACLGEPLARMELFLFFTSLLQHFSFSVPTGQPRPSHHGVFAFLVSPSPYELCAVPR

For a further series, the target named is Cytochrome P450 2C9 (Homo sapiens, UniProt P11712). Kind of series: Inhibition of human recombinant CYP2C9 expressed in HEK293 cells using 3-cyano-7-ethoxycoumarin substrate substrate preincubated for 30 mins followed by substrate addition and measured after 60 mins by fluorescence assay relative to control. The format is ADME, cell-based. The method in brief:
as §2

Another series deals with T3, CYP1B1 (Homo sapiens, UniProt Q16678).
T3 sequence (Q16678 whole entry): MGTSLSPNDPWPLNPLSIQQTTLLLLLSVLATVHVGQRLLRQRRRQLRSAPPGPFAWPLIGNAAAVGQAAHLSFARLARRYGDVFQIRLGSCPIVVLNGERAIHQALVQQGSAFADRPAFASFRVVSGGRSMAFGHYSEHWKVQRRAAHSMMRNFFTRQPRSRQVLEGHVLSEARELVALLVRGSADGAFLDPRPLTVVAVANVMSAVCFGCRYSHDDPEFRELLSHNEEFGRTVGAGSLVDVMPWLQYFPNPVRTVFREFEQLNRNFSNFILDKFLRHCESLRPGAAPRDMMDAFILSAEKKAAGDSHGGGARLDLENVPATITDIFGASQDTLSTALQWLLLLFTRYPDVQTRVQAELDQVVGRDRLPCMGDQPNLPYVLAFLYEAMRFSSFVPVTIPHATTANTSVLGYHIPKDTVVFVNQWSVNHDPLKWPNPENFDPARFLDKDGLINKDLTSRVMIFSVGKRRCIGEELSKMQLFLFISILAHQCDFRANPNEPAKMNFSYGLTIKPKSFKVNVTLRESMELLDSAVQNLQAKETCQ
Kind of series: Inhibition of recombinant human CYP1B1 expressed in baker's yeast-derived microsomes (Sacchrosomes) at 10 uM using 7-ethoxyresorufin substrate by EROD assay relative to control. The format is ADME. To be noted: probe 7-ethoxyresorufin. The method in brief:
as §1

For another series, the target named is Cytochrome P450 2C19 (Homo sapiens, UniProt P33261). Kind of series: Inhibition of human recombinant CYP2C19 expressed in HEK293 cells using 3-cyano-7-ethoxycoumarin substrate substrate preincubated for 30 mins followed by substrate addition and measured after 60 mins by fluorescence assay relative to control. It is filed as ADME, cell-based. The method in brief: as §2
Cytochrome P450 2C19, sequence (P33261 whole entry): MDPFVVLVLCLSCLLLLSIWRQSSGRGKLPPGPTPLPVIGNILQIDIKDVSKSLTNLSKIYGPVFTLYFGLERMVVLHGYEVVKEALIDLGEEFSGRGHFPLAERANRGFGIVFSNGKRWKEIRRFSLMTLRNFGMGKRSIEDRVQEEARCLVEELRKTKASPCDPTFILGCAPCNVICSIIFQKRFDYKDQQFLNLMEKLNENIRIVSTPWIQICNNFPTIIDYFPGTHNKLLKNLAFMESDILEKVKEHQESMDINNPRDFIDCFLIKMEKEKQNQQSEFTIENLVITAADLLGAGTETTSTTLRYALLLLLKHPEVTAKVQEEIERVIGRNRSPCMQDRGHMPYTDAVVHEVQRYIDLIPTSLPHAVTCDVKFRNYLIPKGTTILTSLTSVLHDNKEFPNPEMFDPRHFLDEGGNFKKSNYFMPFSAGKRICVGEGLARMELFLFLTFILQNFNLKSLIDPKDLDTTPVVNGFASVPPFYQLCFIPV

A further series deals with Cytochrome P450 3A4 (Homo sapiens, UniProt P08684). Kind of series: Inhibition of human recombinant CYP3A4 expressed in HEK293 cells using dibenzylfluorescein substrate substrate preincubated for 30 mins followed by substrate addition and measured after 60 mins by fluorescence assay relative to control. It is filed as ADME, cell-based. An outline of the steps: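 HEK293 cells adapted to suspension and transiently transfected with pcDNA3.1 plasmids carrying the individual CYP; 100×10^3 cells per well in triplicate. Fluorogenic substrate is then added at 5 μM and fluorescence read for 60 min.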
Cytochrome P450 3A4, sequence (P08684 whole entry): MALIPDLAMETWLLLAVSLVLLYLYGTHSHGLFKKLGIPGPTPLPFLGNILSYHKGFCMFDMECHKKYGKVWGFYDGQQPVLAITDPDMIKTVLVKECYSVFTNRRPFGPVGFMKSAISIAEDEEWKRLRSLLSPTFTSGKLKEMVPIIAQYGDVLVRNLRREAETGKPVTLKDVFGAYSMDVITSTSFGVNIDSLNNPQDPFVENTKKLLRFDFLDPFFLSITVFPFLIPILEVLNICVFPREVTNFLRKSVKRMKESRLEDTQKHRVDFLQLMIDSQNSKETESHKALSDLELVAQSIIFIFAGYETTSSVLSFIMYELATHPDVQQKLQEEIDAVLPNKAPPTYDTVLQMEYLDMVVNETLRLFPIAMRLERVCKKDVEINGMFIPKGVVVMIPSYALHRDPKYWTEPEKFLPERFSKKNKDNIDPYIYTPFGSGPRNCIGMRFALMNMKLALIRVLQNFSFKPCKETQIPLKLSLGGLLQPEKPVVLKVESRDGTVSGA

For a further series, the target named is T4, CYP1A2 (Homo sapiens, UniProt P05177).
T4 sequence (P05177 whole entry): T2 sequence (P05177 whole entry)
Nature of the series: Inhibition of recombinant human CYP1A2 expressed in baker's yeast-derived microsomes (Sacchrosomes) at 10 uM using 3-cyano-7-ethoxycoumarin substrate by EROD assay relative to control. The format is ADME. To be noted: probe 3-cyano-7-ethoxycoumarin. An outline of the steps:
as §3

For the next series, the target named is CYP2D6 (Homo sapiens, UniProt P10635). Nature of the series: Inhibition of recombinant human CYP2D6 expressed in baker's yeast-derived microsomes (Sacchrosomes) at 10 uM using 7-ethoxy-methyloxy-3-cyanocoumarin substrate by EROD assay relative to control. The format is ADME. The settings on record: probe 7-ethoxy-methyloxy-3-cyanocoumarin. The method in brief: as §1
CYP2D6, sequence (P10635 whole entry): as the sequence (P10635 whole entry) above

The target of another series is CYP2C19 (Homo sapiens, UniProt P33261). Kind of series: Inhibition of recombinant human CYP2C19 expressed in baker's yeast-derived microsomes (Sacchrosomes) at 10 uM using 3-cyano-7-ethoxycoumarin substrate by EROD assay relative to control. The format is ADME. To be noted: probe 3-cyano-7-ethoxycoumarin. An outline of the steps:
as §1

Another series concerns the target T5, Cytochrome P450 1B1 (Homo sapiens, UniProt Q16678).
T5 sequence (Q16678 whole entry): T3 sequence (Q16678 whole entry)
Nature of the series: Inhibition of human recombinant CYP1B1 expressed in HEK293 cells using 7-ethoxyresorufin substrate substrate preincubated for 30 mins followed by substrate addition and measured after 60 mins by fluorescence assay relative to control. The format is ADME, cell-based. The method in brief: as §2

Another series concerns the target T6, Cytochrome P450 1A1 (Homo sapiens, UniProt P04798).
T6 sequence (P04798 whole entry): T1 sequence (P04798 whole entry)
Nature of the series: Inhibition of human recombinant CYP1A1 expressed in HEK293 cells using 7-ethoxyresorufin substrate preincubated for 30 mins followed by substrate addition and measured after 60 mins by fluorescence assay relative to control. It is filed as cell-based. An outline of the steps: as §2

This passage reports inhibition, IC50 and Ki results from ChEMBL document CHEMBL4257453, “Identification of karanjin isolated from the Indian beech tree as a potent CYP1 enzyme inhibitor with cellular efficacy via screening of a natural product repository” (Medchemcomm, 2018).

pIC50, pKi: −log10 of the molar value.

CYP2C19, sequence (P33261 whole entry): as the sequence (P33261 whole entry) above
CYP2C9, sequence (P11712 whole entry, canonical isoform): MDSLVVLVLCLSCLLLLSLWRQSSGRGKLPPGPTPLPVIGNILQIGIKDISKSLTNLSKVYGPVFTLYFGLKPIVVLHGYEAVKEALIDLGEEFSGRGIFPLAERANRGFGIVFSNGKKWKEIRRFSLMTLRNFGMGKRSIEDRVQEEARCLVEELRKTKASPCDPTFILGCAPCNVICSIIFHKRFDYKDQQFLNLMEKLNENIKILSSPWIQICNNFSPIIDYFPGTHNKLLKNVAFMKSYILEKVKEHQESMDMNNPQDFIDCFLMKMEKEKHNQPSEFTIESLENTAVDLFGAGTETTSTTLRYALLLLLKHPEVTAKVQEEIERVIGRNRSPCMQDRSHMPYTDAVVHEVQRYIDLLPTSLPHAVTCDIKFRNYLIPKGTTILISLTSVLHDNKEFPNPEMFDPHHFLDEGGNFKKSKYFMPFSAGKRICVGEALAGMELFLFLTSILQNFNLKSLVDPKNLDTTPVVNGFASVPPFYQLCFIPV
CYP3A4, sequence (P08684 whole entry): as the sequence (P08684 whole entry) above
Cytochrome P450 2C9, sequence (P11712 whole entry): as the sequence (P11712 whole entry, canonical isoform) above

With `COc1ccc2c(c1OC)C(OC)N(C)c1c-2ccc2cc3c(cc12)OCO3` (centres undefined), the inhibition (commonly the relative decrease from the control value, in per cent) at 10 µM amounted to 4% at CYP2C9; 6% at CYP3A4; 90% at CYP1A1 [2]; 10% on CYP1B1; 7% on CYP1A2; 11% at CYP2D6. The inhibition at 10 µM on CYP2C19 came to 3%. The inhibition at 1 h, 10 µM at CYP1A1 [1] was 80%. Besides, the pIC50 (commonly the IC50 on a negative log10 scale, so that one unit is a factor of ten) on Cytochrome P450 1A2 was 5.05; at Cytochrome P450 2D6 it was < 5.00; at Cytochrome P450 2C9, < 5.00; on Cytochrome P450 2C19, < 5.00; on Cytochrome P450 3A4, < 5.00; on Cytochrome P450 1B1, 5.11. Besides, the pIC50 at Cytochrome P450 1A1 was 5.52. For the same compound, the results for the pKi on Cytochrome P450 1A2 and on Cytochrome P450 1A1 were 5.04 and 5.49, respectively.

For `CCOc1c2occc2cc2ccc(=O)oc12`, the inhibition at 10 µM at CYP1A1 [2] was determined as 89%.

For `COc1c(O)cc2oc(-c3ccc(O)cc3)cc(=O)c2c1O` [HISPIDULIN], on CYP1A1 [2], the inhibition at 10 µM was found to be 86%.

With `CC(C)=CCOc1c2occc2cc2ccc(=O)oc12` [PENTOSALEN], the inhibition at 10 µM at CYP1A1 [2] was found to be 71%.

On to `O=c1cc(-c2ccccc2)oc2c1ccc1ccccc12` [ALPHA-NAPHTHOFLAVONE], for which the inhibition at 10 µM on CYP2C9 was 10%; at CYP3A4, 6%; on CYP1B1, 96%; at CYP2D6, 5%; on CYP2C19 it was 9%.

With `C=CCOc1cc(OCC=C)c2ccc(=O)oc2c1`, on CYP1A1 [2], the inhibition at 10 µM stood at 69%.

Regarding `COc1ccc2ccc(=O)oc2c1CC=C(C)C` [OSTHOLE], the inhibition at 10 µM on CYP1A1 [2] turned out to be 34%.

Turning to `COc1cc2ccc(=O)oc2c2ccoc12` [SPHONDIN], the inhibition at 10 µM on CYP1A1 [2] came out at 67%.

In the case of `CC(C)(O)C(O)COc1c2occc2cc2ccc(=O)oc12` (centres undefined), the inhibition at 10 µM on CYP1A1 [2] is 72%.
